# Data from ChEMBL document CHEMBL4673287, “Synthesis and biological evaluation of novel antipsychotic trans-4-(2-(1,2,4,5-tetrahydro-3H-benzo[d]azepin-3-yl)ethyl)cyclohexan-1-amine derivatives targeting dopamine/serotonin receptor subtypes” (Bioorg Med Chem Lett, 2021).
# Tests used:
# [1] = target: T1, Adrenergic receptor alpha-1 (Homo sapiens, UniProt P35348+P25100+P35368); test: Binding affinity to adrenergic alpha1 receptor (unknown origin); assay type: protein assay
# T1 sequence (P35348 whole entry): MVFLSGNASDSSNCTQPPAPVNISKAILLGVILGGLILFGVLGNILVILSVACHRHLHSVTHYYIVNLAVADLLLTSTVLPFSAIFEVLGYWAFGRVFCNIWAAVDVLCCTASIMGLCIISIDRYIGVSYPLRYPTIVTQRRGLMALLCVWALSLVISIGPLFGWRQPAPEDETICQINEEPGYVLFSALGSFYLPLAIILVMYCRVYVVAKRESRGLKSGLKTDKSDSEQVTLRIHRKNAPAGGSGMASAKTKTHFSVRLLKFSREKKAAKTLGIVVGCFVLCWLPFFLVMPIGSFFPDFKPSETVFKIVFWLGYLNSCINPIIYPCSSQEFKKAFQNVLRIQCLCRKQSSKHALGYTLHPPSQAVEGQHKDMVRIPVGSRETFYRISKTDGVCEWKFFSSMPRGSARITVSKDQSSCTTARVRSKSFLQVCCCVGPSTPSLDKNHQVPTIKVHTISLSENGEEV
# T1 sequence (P25100 whole entry): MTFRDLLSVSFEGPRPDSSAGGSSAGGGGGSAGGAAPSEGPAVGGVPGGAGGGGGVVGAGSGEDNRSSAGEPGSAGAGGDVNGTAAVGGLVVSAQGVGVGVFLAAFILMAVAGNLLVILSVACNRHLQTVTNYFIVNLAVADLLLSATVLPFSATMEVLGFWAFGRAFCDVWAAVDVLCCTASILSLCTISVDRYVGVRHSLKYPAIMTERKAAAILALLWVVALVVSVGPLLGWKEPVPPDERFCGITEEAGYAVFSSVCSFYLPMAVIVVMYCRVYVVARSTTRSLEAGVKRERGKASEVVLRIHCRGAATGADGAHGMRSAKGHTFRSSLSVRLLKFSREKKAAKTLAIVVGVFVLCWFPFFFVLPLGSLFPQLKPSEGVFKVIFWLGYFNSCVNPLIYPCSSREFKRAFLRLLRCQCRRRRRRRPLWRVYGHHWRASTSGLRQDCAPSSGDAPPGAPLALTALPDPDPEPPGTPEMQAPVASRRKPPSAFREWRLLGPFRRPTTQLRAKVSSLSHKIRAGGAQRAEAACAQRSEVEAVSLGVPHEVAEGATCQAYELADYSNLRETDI
# T1 sequence (P35368 whole entry): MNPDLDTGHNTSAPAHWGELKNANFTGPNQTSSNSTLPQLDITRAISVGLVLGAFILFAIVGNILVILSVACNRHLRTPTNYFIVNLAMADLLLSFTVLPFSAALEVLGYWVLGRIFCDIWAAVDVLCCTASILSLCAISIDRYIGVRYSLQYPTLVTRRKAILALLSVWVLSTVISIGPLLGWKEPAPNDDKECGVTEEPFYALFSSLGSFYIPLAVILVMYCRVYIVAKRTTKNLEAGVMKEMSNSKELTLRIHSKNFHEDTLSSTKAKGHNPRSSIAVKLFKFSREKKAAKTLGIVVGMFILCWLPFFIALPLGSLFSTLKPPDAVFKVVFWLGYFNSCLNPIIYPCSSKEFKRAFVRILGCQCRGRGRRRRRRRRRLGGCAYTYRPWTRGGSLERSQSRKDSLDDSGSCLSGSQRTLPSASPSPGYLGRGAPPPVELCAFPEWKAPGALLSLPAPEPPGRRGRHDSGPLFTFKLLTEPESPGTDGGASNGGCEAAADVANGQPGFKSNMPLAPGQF
# Rattus norvegicus = test: Antipsychotic activity in orally dosed Sprague-Dawley rat assessed as inhibition of PCP-induced hyperactivity administered 20 mins before PCP stimulation and measured after 1 hr; assay type: functional, organism-based; details: dose 1-10 mg/kg, time 80.0 min
# Procedure, shortened: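 Male Sprague-Dawley rats dosed orally 20 min before PCP (5 mg/kg) injection. Locomotor activity recorded for 1 h after PCP, read as total travel distance. Mean ± standard error of the mean, n = 8-10 per group.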
# [2] = target: T2, Adrenergic receptor alpha-1 (Rattus norvegicus, UniProt P15823+P23944+P43140); test: Displacement of [3H]-prazosin from adrenergic alpha1 in rat cerebral cortex; assay type: tissue-based
# T2 sequence (P15823 whole entry): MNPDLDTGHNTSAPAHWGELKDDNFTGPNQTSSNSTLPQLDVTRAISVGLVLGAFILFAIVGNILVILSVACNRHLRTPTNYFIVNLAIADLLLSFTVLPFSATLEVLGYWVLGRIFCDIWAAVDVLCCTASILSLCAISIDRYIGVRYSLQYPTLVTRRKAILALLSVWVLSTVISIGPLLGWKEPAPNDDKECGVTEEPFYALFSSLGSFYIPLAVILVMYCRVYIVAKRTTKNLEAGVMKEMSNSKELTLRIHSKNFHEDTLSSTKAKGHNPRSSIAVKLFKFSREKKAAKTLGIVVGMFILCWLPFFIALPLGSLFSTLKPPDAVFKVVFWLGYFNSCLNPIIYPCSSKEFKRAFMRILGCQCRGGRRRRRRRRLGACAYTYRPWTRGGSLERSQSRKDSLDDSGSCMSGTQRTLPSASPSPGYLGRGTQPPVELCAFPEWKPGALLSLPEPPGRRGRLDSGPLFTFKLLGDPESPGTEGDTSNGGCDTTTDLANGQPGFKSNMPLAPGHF
# T2 sequence (P23944 whole entry): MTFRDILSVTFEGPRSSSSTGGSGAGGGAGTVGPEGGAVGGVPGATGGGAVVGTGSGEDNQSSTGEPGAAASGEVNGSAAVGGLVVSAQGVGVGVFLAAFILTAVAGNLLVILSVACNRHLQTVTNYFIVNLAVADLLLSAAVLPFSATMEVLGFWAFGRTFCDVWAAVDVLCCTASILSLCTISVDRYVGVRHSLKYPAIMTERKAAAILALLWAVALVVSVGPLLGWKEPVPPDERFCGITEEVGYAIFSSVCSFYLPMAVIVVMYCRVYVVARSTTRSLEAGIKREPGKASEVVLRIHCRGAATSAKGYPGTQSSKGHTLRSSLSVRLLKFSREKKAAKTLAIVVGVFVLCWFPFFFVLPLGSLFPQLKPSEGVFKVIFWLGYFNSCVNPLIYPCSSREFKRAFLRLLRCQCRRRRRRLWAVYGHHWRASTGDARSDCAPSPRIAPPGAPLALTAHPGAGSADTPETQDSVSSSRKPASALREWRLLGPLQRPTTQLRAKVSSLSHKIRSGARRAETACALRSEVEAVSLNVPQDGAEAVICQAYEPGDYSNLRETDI
# T2 sequence (P43140 whole entry): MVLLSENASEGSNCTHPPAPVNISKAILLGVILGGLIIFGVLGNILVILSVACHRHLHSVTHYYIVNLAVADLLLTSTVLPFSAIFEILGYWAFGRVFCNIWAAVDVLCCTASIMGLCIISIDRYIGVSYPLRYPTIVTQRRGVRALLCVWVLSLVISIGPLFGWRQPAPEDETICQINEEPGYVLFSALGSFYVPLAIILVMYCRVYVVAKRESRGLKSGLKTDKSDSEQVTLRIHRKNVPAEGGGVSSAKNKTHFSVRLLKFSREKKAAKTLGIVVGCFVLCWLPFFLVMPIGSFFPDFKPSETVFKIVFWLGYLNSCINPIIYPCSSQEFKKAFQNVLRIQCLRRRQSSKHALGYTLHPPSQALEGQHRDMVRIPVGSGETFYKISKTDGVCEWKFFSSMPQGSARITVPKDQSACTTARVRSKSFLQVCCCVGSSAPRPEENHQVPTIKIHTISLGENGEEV
# Procedure, shortened: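 Eight-concentration displacement curves, two independent experiments in duplicate, value is the mean Ki.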
Ki [1] [µM],Ki [2] [µM],SMILES,Activity (Rattus norvegicus)
0.0012,,CN1CC2c3ccccc3Oc3ccc(Cl)cc3C2C1 (stereo not drawn) [ASENAPINE],
,0.155,CN(C)C(=O)N[C@H]1CC[C@H](CCN2CCN(c3cccc(Cl)c3Cl)CC2)CC1 [CARIPRAZINE],Dose-dependent effect
